One block for each compound: values may come before it. Active and inactive are the calls of the source. The calls are words filed in the database; no cut-off is given here.
What was measured:
[1] = target: T1, D-amino-acid oxidase (Sus scrofa, UniProt P00371); assay: Binding affinity to pig kidney DAAO using D-alanine as substrate
[2] = Drug uptake in C57BL/6 mouse cerebellum at 30 mg/kg, ip after 6 hrs by LC/MS/MS analysis; format: ADME, organism-based; design: dose 30 mg/kg, route intraperitoneal; settings: read-out: Drug uptake
Summary of the method: (§1)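 Male C57BL/6 mice (20–30 g) were dosed ip in 50 mM phosphate buffer at 5 mL/kg, with controls given vehicle only. Regimens were 12 mg/kg once or repeated at 2, 4 and 6 h, 30 mg/kg, or 125 mg/kg. Mice were killed at set times. Cerebellar inhibitor and D-serine were measured in the same samples, D-serine by chiral LC/MS/MS. Initial rate was the slope over 0–2 h.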

[3] = target: T1, D-amino-acid oxidase; assay: Competitive inhibition of pig kidney DAAO in presence of D-alanine
[4] = target: T2, D-amino-acid oxidase (Homo sapiens, UniProt P14920); assay: Binding affinity to human recombinant DAAO by stopped flow spectrophotometric analysis in presence of FAD
T2 sequence (P14920 whole entry): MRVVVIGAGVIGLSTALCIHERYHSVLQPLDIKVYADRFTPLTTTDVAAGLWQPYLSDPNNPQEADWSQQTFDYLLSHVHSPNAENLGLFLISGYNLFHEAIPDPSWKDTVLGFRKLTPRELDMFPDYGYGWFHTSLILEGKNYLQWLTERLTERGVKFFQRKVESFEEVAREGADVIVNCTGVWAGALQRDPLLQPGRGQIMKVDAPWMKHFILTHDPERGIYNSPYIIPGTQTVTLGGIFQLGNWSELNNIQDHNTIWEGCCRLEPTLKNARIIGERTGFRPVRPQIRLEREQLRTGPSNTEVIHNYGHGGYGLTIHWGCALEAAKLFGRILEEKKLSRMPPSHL

[5] = target: T2, D-amino-acid oxidase; assay: Binding affinity to human recombinant DAAO at 492 nm spectral modification by spectrophotometric analysis in presence of FAD
Summary of the method: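 Purified human recombinant DAAO, E. coli-expressed and purified on a nickel column then size exclusion, was titrated in the oxidized (holoenzyme) state with rising inhibitor concentrations up to saturation, without substrate turnover. Ligand-induced changes in the FAD visible absorption spectrum were followed. Kd with SE came from nonlinear regression of saturation curves of absorbance change against inhibitor concentration.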

[6] = target: T2, D-amino-acid oxidase; assay: Binding affinity to human recombinant DAAO at 440 nm spectral modification by spectrophotometric analysis in presence of FAD
Summary of the method: (§2)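 Purified human recombinant DAAO holoenzyme (His-tagged construct expressed in E. coli, purified by nickel column and size exclusion) was titrated in its oxidized state with increasing inhibitor concentrations, without substrate turnover. Ligand-induced changes in the FAD visible absorption spectrum were read at the stated wavelength. Kd and SE came from nonlinear regression of absorbance-change saturation curves. Changes above 500 nm indicate a charge-transfer complex.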

[7] = target: T2, D-amino-acid oxidase; assay: Competitive inhibition of human recombinant DAAO by Michaelis-Menten plot analysis in presence of D-serine
[8] = target: T2, D-amino-acid oxidase; assay: Binding affinity to human recombinant DAAO at 600 nm spectral modification by spectrophotometric analysis in presence of FAD; summary of the method: as §2
[9] = target: T2, D-amino-acid oxidase; assay: Competitive inhibition of human recombinant DAAO after 1 hr by coupled enzyme assay in presence of D-serine
[10] = target: T2, D-amino-acid oxidase; assay: Binding affinity to human recombinant DAAO at 443 nm spectral modification by spectrophotometric analysis in presence of FAD; summary of the method: as §2
[11] = target: T2, D-amino-acid oxidase; assay: Binding affinity to human recombinant DAAO at 496 nm spectral modification by spectrophotometric analysis in presence of FAD; summary of the method: as §2
[12] = Drug uptake in C57BL/6 mouse cerebellum at 12 mg/kg, ip administered every 2 hrs by LC/MS/MS analysis; format: ADME, organism-based; design: dose 12 mg/kg, route intraperitoneal; settings: read-out: Drug uptake; summary of the method: as §1
[13] = test system: Rattus norvegicus; assay: Inhibition of DAAO in ip dosed Sprague-Dawley rat assessed as cerebellum concentration of compound required for 50% accumulation of D-serine after 6 hrs by LC/MS/MS analysis; format: functional, organism-based
Summary of the method: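 Rats received different ip doses. Cerebellum D-serine and inhibitor concentrations were measured 6 h later. EC50 was the inhibitor concentration at half-maximal D-serine increase, from a sigmoidal dose–response fit.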

[14] = target: T2, D-amino-acid oxidase; assay: Inhibition of DAAO (unknown origin)
[15] = test system: Rattus norvegicus; assay: Metabolic stability in Sprague-Dawley rat at 3 to 10 mg/kg, po/10 mg/kg, ip by LC/MS/MS analysis; format: ADME, organism-based; design: dose 3-10 mg/kg, route intraperitoneal; settings: in vivo
[16] = target: T2, D-amino-acid oxidase; assay: Binding affinity to human recombinant DAAO at 490 nm spectral modification by spectrophotometric analysis in presence of FAD
[17] = species: Mus musculus; settings: C57BL/6, Cerebellum, 12 mg/kg
[18] = Drug uptake in C57BL/6 mouse cerebellum at 12 mg/kg, ip after 2 hrs by LC/MS/MS analysis; format: ADME, organism-based; design: dose 12 mg/kg, route intraperitoneal; settings: read-out: Drug uptake; summary of the method: as §1
[19] = target: T2, D-amino-acid oxidase; assay: Binding affinity to human recombinant DAAO at 520 nm spectral modification by spectrophotometric analysis in presence of FAD
[20] = target: T2, D-amino-acid oxidase
[21] = target: T2, D-amino-acid oxidase; assay: Binding affinity to human recombinant DAAO at 444 nm spectral modification by spectrophotometric analysis in presence of FAD
Summary of the method: (§3)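 Oxidized holoenzyme of purified human recombinant DAAO, titrated with increasing inhibitor in the absence of substrate. Ligand-induced changes in the FAD visible absorption spectrum were read at fixed wavelengths. Kd and SE came from nonlinear regression of saturation of the absorbance change.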

[22] = target: T2, D-amino-acid oxidase; assay: Binding affinity to human recombinant DAAO at 395 nm spectral modification by spectrophotometric analysis in presence of FAD; summary of the method: as §3
[23] = Drug uptake in C57BL/6 mouse cerebellum at 125 mg/kg, ip after 3 hrs by LC/MS/MS analysis; format: ADME, organism-based; design: dose 125 mg/kg, route intraperitoneal; settings: read-out: Drug uptake; summary of the method: as §1
[24] = test system: Mus musculus; assay: Inhibition of DAAO in C57BL/6 mouse assessed as increase in rate of D-serine accumulation in cerebellum at 125 mg/kg, ip by LC/MS/MS analysis; format: functional, organism-based; design: dose 125 mg/kg; summary of the method: as §1
[25] = target: T2, D-amino-acid oxidase; assay: Binding affinity to human recombinant DAAO at 498 nm spectral modification by spectrophotometric analysis in presence of FAD; summary of the method: as §3
[26] = target: T2, D-amino-acid oxidase; assay: Binding affinity to human recombinant DAAO at 362 nm spectral modification by spectrophotometric analysis in presence of FAD; summary of the method: as §3

T1 sequence (P00371 whole entry): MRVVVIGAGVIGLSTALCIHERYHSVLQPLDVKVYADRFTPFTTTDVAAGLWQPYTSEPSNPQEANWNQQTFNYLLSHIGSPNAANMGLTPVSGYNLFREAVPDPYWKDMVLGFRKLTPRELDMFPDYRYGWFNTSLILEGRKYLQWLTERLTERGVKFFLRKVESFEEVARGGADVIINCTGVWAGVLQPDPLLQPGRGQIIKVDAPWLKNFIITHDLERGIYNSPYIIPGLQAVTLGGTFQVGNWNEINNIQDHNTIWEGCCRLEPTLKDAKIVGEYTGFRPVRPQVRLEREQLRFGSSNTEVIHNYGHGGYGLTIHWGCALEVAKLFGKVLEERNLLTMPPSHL

Kd [1]: 26 µM
SMILES: O=C(O)c1ccc[nH]1

concentration at 6 h [2]: > 1000 nM
SMILES: O=C(O)c1cc(CCc2ccc(Cl)cc2)c[nH]1

Ki [3]: 3.4 µM
SMILES: O=C(O)c1cc2ccccc2[nH]1 [INDOLE-2-CARBOXYLIC ACID]

Kd [4]: 6 µM
Kd [5]: 3.7 µM
Kd [6]: 4.8 µM
Ki [7]: 0.19 µM
Kd [8]: 3.2 µM
IC50 [9]: 0.219 µM
SMILES: O=C(O)c1cc2occ(CCc3ccccc3)c2[nH]1

Kd [4]: 6.3 µM
Kd [10]: 4 µM
Ki [7]: 0.013 µM
Kd [11]: 5.6 µM
IC50 [9]: 0.0347 µM
SMILES: O=c1oc2ccccc2cc1O [3-HYDROXYCOUMARIN]

SMILES: O=C(O)c1cc2sccc2[nH]1
concentration at 2 h [12]: > 1000 nM
EC50 [13]: 0.5 µM
IC50 [14]: 0.00537 µM
Kd [4]: 7 µM
Stability [15]: Unstable
Kd [16]: 0.13 µM
inhibition [17]: Active
Ki [7]: 0.0035 µM
concentration at 2 h [18]: < 1000 nM
IC50 [9]: 0.00537 µM
Kd [19]: 2.5 µM

SMILES: O=C(O)c1ccccc1 [BENZOIC ACID]
Kd [4]: 2.3 µM
Kd [5]: 2.2 µM
Ki [7]: 2 µM
Kd [20]: 9 µM
IC50 [9]: 2.09 µM

EC50 [13]: 1.5 µM
Kd [4]: 1.9 µM
Kd [21]: 4.2 µM
Kd [22]: 4 µM
concentration at 3 h [23]: < 1000 nM
Ki [7]: 0.0017 µM
Kd [25]: 4.2 µM
Kd [26]: 3.6 µM
IC50 [9]: 0.00309 µM
SMILES: Oc1noc2cc(Cl)c(Cl)cc12
inhibition [24]: Active
